Measurements reported in ChEMBL document CHEMBL4765248, “Design, synthesis, biological evaluation and molecular docking study of novel thieno[3,2-d]pyrimidine derivatives as potent FAK inhibitors” (Eur J Med Chem, 2020).

Tests used:
MDA-MB-231 = assay: Antiproliferative activity against human MDA-MB-231 cells assessed as inhibition of cell growth measured after 72 hrs by MTT assay; format: functional, cell-based; settings: MDA-MB-231, 72 h
Procedure, shortened: (§1)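 Cells were seeded at 4000–5000/well and held 24 h at 37 °C in 5% CO2. Compounds were added at the indicated final concentrations and incubated 72 h. MTT was added (5 mg/mL in PBS, stated as final) for 4 h at 37 °C. Formazan was dissolved in DMSO and absorbance read at 490 nm. The 50% growth-inhibitory concentration is the mean of three independent experiments ± SE.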

A549 = assay: Antiproliferative activity against human A549 cells assessed as inhibition of cell growth measured after 72 hrs by MTT assay; format: functional, cell-based; settings: A549, 72 h; procedure, shortened: as §1
Focal adhesion kinase 1 = Focal adhesion kinase 1 (Homo sapiens, UniProt Q05397); assay: Inhibition of N-terminal GST-fused human truncated FAK (376 to 1052 residues) expressed in baculovirus expression system using tyrosine kinase peptide as substrate measured after 50 mins in presence of ATP by homogenous time resolved flourescence assay
HK-2 = assay: Cytotoxicity against human HK2 cells assessed as inhibition of cell proliferation measured after 72 hrs by MTT assay; format: cell-based; settings: HK-2, 72 h; procedure, shortened: as §1
U-87 MG = assay: Antiproliferative activity against human U-87MG cells assessed as inhibition of cell growth measured after 72 hrs by MTT assay; format: functional, cell-based, U-87MG ATCC; procedure, shortened: as §1

Chain of Focal adhesion kinase 1 (Q05397 whole entry, the tested form may be a part): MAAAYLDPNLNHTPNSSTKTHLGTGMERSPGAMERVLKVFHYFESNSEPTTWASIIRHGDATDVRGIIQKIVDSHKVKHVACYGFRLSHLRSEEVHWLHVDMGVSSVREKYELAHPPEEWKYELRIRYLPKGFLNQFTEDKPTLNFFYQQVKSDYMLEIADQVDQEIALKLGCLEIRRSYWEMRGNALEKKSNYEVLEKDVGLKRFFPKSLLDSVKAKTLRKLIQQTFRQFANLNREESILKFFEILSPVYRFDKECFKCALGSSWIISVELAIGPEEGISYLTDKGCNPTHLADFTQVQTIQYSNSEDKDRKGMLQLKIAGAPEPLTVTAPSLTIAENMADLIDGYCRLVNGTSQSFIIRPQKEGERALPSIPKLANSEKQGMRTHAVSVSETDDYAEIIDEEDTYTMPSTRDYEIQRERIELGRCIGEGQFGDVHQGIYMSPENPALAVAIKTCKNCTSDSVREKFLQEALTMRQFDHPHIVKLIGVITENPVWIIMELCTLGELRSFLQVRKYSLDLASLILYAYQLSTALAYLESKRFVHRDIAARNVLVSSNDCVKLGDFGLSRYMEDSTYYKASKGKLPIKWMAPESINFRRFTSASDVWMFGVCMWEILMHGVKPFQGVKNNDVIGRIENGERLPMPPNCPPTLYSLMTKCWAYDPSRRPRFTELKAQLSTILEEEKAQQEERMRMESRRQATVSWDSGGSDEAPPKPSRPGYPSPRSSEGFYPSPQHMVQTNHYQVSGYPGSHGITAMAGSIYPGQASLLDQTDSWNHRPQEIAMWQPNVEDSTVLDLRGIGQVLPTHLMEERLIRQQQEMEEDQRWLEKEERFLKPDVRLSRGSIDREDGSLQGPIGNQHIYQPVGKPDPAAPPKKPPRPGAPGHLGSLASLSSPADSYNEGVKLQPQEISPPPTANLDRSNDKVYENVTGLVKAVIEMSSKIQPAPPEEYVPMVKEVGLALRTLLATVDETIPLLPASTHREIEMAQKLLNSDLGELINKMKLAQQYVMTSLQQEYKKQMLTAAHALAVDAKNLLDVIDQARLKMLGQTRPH

Row | SMILES | IC50 (MDA-MB-231) [µM] | IC50 (A549) [µM] | IC50 (Focal adhesion kinase 1) [µM] | IC50 (HK-2) [µM] | IC50 (U-87 MG) [µM]
1 | COc1ccccc1-c1csc2cnc(Nc3ccc(C(=O)NC4CCNCC4)cc3)nc12 | 0.11 | 0.36 | 0.0388 | 11.4 | 0.65
2 | COc1ccccc1-c1csc2cnc(Nc3ccc(C(=O)NC[C@H]4CCCNC4)c(F)c3)nc12 | 8.62 | 4.45 | 0.149 | – | –
3 | CNC(=O)c1cccc(-c2csc3cnc(Nc4ccc(CP(=O)(OC)OC)cc4)nc23)c1 | – | – | 0.324 | – | –
4 | COP(=O)(Cc1ccc(Nc2ncc3scc(-c4cccc(N(C)S(C)(=O)=O)c4)c3n2)cc1)OC | – | – | 0.638 | – | –
5 | COc1ccccc1-c1csc2cnc(Nc3ccc(C(=O)NCC4CCNCC4)c(F)c3)nc12 | 1.53 | 3.41 | 0.12 | – | –
6 | COc1cc(C(=O)NC2CCNCC2)ccc1Nc1ncc2scc(-c3ccccc3OC)c2n1 | 2.24 | 2.88 | 0.0272 | 12.2 | 6.4
7 | COc1ccccc1-c1csc2cnc(Nc3ccc(C(=O)NC4CCNCC4)c(C)c3)nc12 | 0.24 | 0.87 | 0.0257 | 4.45 | 0.46
8 | COc1ccccc1-c1csc2cnc(Nc3ccc(NC(=O)C4CCNCC4)cc3)nc12 | 1.05 | 0.45 | 0.0577 | 11.7 | 1.06
9 | COc1cc(C(=O)NC2CCNCC2)c(F)cc1Nc1ncc2scc(-c3ccccc3OC)c2n1 | 1.16 | 1.9 | 0.0382 | 0.78 | 3.59
10 | COc1ccccc1-c1csc2cnc(Nc3ccc(NC(=O)[C@H]4CCCNC4)cc3)nc12 | 0.44 | 0.5 | 0.167 | 4.89 | 0.3
11 | COc1ccccc1-c1csc2cnc(Nc3ccc(NC(=O)CN)cc3)nc12 | 2.77 | 1.95 | 0.144 | – | 0.21
12 | COP(=O)(Cc1ccc(Nc2ncc3scc(-c4cccc(C(C)=O)c4)c3n2)cc1)OC | – | – | 0.351 | – | –
13 | COc1ccccc1-c1csc2cnc(Nc3ccc(CP(=O)(OC)OC)cc3)nc12 | 7.81 | 1.8 | 0.134 | – | 1.71
14 | COP(=O)(Cc1ccc(Nc2ncc3scc(-c4cccc(S(C)(=O)=O)c4)c3n2)cc1)OC | – | – | 0.14 | – | –
15 | CCOc1cc(C(=O)NC2CCNCC2)ccc1Nc1ncc2scc(-c3ccccc3OC)c2n1 | 4.39 | 5.77 | 0.166 | – | 2.03
16 | COc1ccc(-c2csc3cnc(Nc4ccc(CP(=O)(OC)OC)cc4)nc23)cc1 | – | – | 1.06 | – | –
17 | COc1ccccc1-c1csc2cnc(Nc3ccc(NC(=O)[C@@H]4CCCNC4)cc3)nc12 | 0.41 | 0.41 | 0.199 | – | 0.36

Row | SMILES | IC50 (MDA-MB-231) [µM] | IC50 (A549) [µM] | IC50 (Focal adhesion kinase 1) [µM] | IC50 (HK-2) [µM] | IC50 (U-87 MG) [µM]
18 | COc1ccccc1-c1csc2cnc(Nc3ccc(C(=O)N[C@@H]4CCNC4)c(F)c3)nc12 | 0.26 | 0.43 | 0.0713 | – | –
19 | COc1ccccc1-c1csc2cnc(Nc3ccc(C(=O)NC4CCNCC4)cc3F)nc12 | 1.61 | 2.75 | 0.0483 | – | 2.37
20 | COc1ccccc1-c1csc2cnc(Nc3ccc(C(=O)NC4CCOCC4)c(F)c3)nc12 | 5.35 | 5.71 | 0.118 | – | –
21 | COc1ccccc1-c1csc2cnc(Nc3cc(F)c(C(=O)NC4CCNCC4)cc3F)nc12 | 2.57 | 5.39 | 0.0242 | – | 1.48
22 | COc1ccccc1-c1csc2cnc(Nc3ccc(C(=O)NC4CCN(C)CC4)c(F)c3)nc12 | 0.35 | 0.66 | 0.0478 | – | –
23 | CCOP(=O)(Cc1ccc(Nc2ncc3scc(-c4ccccc4OC)c3n2)cc1)NC (centres undefined) | 1.21 | 1.73 | 0.184 | – | 1.3
24 | COc1ccccc1-c1csc2cnc(Nc3ccc(C(=O)N[C@H]4CCNC4)c(F)c3)nc12 | 0.56 | 0.87 | 0.132 | – | –
25 | CNC(=O)c1ccc(Nc2ncc3scc(-c4ccccc4OC)c3n2)cc1 | 2.12 | 0.31 | 0.0793 | 0.71 | 0.71
26 | CCOP(=O)(Cc1ccc(Nc2ncc3scc(-c4ccccc4OC)c3n2)cc1)N1CCOCC1 (centres undefined) | 8.35 | 0.85 | 0.351 | – | 1.22
27 | COc1ccccc1-c1csc2cnc(Nc3ccc(C(=O)NC4CCNCC4)cc3C)nc12 | 3.24 | 3.42 | 0.0265 | – | 0.25
28 | CNC(=O)c1ccccc1Nc1nc(Nc2ccc(N3CCOCC3)cc2OC)ncc1Cl | 4.06 | 1.16 | – | – | 1.67
29 | COP(=O)(Cc1ccc(Nc2ncc3scc(-c4ccccc4C(C)=O)c3n2)cc1)OC | – | – | 1.08 | – | –
30 | COc1ccccc1-c1csc2cnc(Nc3ccc(C(=O)NC[C@@H]4CCCNC4)c(F)c3)nc12 | 2.89 | 5.05 | 0.111 | – | –
31 | COP(=O)(Cc1ccc(Nc2ncc3scc(-c4cccc(NC(C)=O)c4)c3n2)cc1)OC | – | – | 0.377 | – | –
32 | CCOP(=O)(Cc1ccc(Nc2ncc3scc(-c4ccccc4OC)c3n2)cc1)OCC | 4.94 | 0.96 | 0.157 | – | 1.3
33 | CCOP(=O)(OCC)C(O)c1ccc(Nc2ncc3scc(-c4ccccc4OC)c3n2)cc1 (centres undefined) | 2.64 | 0.35 | 0.321 | – | 1.95
34 | COc1ccccc1-c1csc2cnc(Nc3ccc(C(=O)NC4CCNCC4)cc3C(F)(F)F)nc12 | 2.75 | 4.11 | 0.709 | – | 2.09
